Results taken from ChEMBL document CHEMBL1134785, “Synthesis and biological evaluation of prostaglandin-F alkylphosphinic acid derivatives as bone anabolic agents for the treatment of osteoporosis” (J Med Chem, 2001).

Tests used:
[1] = target: Prostaglandin E2 receptor EP2 subtype (Homo sapiens, UniProt P43116); assay: In vitro binding at EP2 human prostaglandin receptor
Procedure, shortened: (§1)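 Receptors stably expressed in CHO cells, collected 4-5 days after seeding. Membranes made by lysis (Tris, EDTA, protease inhibitors) and 100000g pellet, then resuspended at 1 mg protein/mL in TME. Radioligands at 5 nM: [3H]PGE2 for EP2/EP3/EP4, [3H]Iloprost for IP, [3H]SQ-29548 for TP. Competition binding with filtration and counting.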

[2] = target: Prostaglandin E2 receptor EP4 subtype (Homo sapiens, UniProt P35408); assay: In vitro binding at EP4 human prostaglandin receptor using [3H]PGE-2 as radioligand; procedure, shortened: as §1
Prostaglandin E2 receptor EP4 subtype, sequence (P35408 whole entry): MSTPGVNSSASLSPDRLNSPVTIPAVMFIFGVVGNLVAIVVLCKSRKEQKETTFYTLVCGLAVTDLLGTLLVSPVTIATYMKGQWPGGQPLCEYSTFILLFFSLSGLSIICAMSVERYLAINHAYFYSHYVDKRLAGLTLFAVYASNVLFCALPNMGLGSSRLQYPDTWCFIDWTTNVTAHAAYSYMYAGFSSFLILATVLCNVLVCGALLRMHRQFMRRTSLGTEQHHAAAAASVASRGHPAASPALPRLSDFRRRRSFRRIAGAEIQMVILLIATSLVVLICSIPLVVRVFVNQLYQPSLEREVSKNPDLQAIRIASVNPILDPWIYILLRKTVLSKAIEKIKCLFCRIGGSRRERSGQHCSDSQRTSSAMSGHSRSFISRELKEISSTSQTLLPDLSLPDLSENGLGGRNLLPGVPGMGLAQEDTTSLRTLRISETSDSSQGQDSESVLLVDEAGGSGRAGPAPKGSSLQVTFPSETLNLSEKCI

Rattus norvegicus [3] = assay: Mineralizing surface/bone surface(%) measured Histomorphometrically after a dose of 100 ug/kg in proximal tibial metaphysis; format: functional
Procedure, shortened: (§2)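 Ovariectomized six-month-old rats, 6-8 per group, were dosed subcutaneously once daily at 0.01–3.0 mg/kg for 60 days, starting 60 days after surgery. Vehicle was acetate-buffered saline, methylcellulose and polyoxyethylenesorbitan monooleate. Labels were xylenol orange 90 mg/kg pretreatment and calcein 10 mg/kg at 14 and 4 days before necropsy. Histomorphometry covered the proximal tibial metaphysis, 1–4 mm distal to the growth plate–metaphyseal junction. ANOVA/LSD versus vehicle.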

Rattus norvegicus [4] = assay: Bone Volume /Tissue Volume (%)measured Histomorphometrically after a dose of 30 ug/kg in proximal tibial metaphysis; format: functional; details: at 30 µg/kg
Rattus norvegicus [5] = assay: Mineralizing surface/bone surface(%) measured Histomorphometrically after a dose of 30 ug/kg in proximal tibial metaphysis; format: functional; procedure, shortened: as §2
Rattus norvegicus [6] = assay: Mineralizing surface/bone surface(%) measured Histomorphometrically after a dose of 300 ug/kg in proximal tibial metaphysis; format: functional; procedure, shortened: as §2
Rattus norvegicus [7] = assay: Mineralizing surface/bone surface(%) measured Histomorphometrically after a dose of 3000 ug/kg in proximal tibial metaphysis; format: functional; procedure, shortened: as §2
Rattus norvegicus [8] = assay: Bone formation rate/tissue volume (%/year) bone measured histomorphometrically after a dose of 300 ug/kg in proximal tibial metaphysis; format: functional; details: at 300 µg/kg
Rattus norvegicus [9] = assay: Bone formation rate/tissue volume (%/year) bone measured histomorphometrically after a dose of 3000 ug/kg in proximal tibial metaphysis; format: functional; details: at 3000 µg/kg
Rattus norvegicus [10] = assay: Derived trabecular no (mm-1)measured using micro Computed Tomography(CT) after a dose of 1000 ug/kg in Vertebral Bone; format: functional, Trabecula
Procedure, shortened: (§3)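 Micro-CT of the fifth lumbar vertebra, measuring cancellous bone volume and architecture. Rats were 6 months old, OVX 60 days before treatment, then dosed daily for 60 days. Test-agent doses were 10–3000 µg/kg, given as a once-daily subcutaneous injection; 6 mg/kg/day was given to the positive-control group. Groups were compared with vehicle by ANOVA plus LSD test.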

Rattus norvegicus [11] = assay: Derived trabecular no […]measured using micro Computed Tomography(CT) after a dose of 10 ug/kg in Vertebral Bone; format: functional, Trabecula; procedure, shortened: as §3
Rattus norvegicus [12] = assay: Derived trabecular no […]measured using micro Computed Tomography(CT) after a dose of 30 ug/kg in Vertebral Bone; format: functional, Trabecula; procedure, shortened: as §3
Rattus norvegicus [13] = assay: Directly measured thickness(um) using micro Computed Tomography(CT) after a dose of 1000 ug/kg in Vertebral Bone; format: functional; procedure, shortened: as §3
Rattus norvegicus [14] = assay: Directly measured thickness(um) using micro Computed Tomography(CT) after a dose of 300 ug/kg in Vertebral Bone; format: functional; procedure, shortened: as §3
Rattus norvegicus [15] = assay: Endosteal eroded surface(%) measured Histomorphometrically after a dose of 10 ug/kg in tibial diaphysis; format: functional
Procedure, shortened: (§4)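 Tibial histomorphometry in 6-month-old rats, OVX 60 days before treatment, then daily injection for 60 days. Vehicle was acetate-buffered saline with methylcellulose and polyoxyethylenesorbitan monooleate. Rats received xylenol orange 90 mg/kg before treatment and calcein 10 mg/kg at 14 and 4 days pre-sacrifice. Rats were killed by cardiac puncture under ketamine/xylazine. Groups were compared with vehicle by ANOVA plus LSD test.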

Rattus norvegicus [16] = assay: Endosteal eroded surface(%) measured Histomorphometrically after a dose of 100 ug/kg in tibial diaphysis; format: functional; procedure, shortened: as §4
Rattus norvegicus [17] = assay: Endosteal eroded surface(%) measured Histomorphometrically after a dose of 1000 ug/kg in tibial diaphysis; format: functional; procedure, shortened: as §4
Rattus norvegicus [18] = assay: Endosteal eroded surface(%) measured Histomorphometrically after a dose of 30 ug/kg in tibial diaphysis; format: functional; procedure, shortened: as §4
Rattus norvegicus [19] = assay: Endosteal eroded surface(%) measured Histomorphometrically after a dose of 300 ug/kg in tibial diaphysis; format: functional; procedure, shortened: as §4
Rattus norvegicus [20] = assay: Endosteal mineralizing surface Histomorphometrically after a dose of 1000 ug/kg in tibial diaphysis; format: functional
Procedure, shortened: (§5)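 Six-month-old rats, bilaterally ovariectomized, 6-8 per group, on natural chow. After 60 days they received once-daily subcutaneous dosing for 60 days at 0.01–3.0 mg/kg. Vehicle was acetate-buffered saline with methylcellulose and polyoxyethylenesorbitan monooleate. Labels were xylenol orange 90 mg/kg before treatment and calcein 10 mg/kg 14 and 4 days before sacrifice. Tibial histomorphometry was read under fluorescent light, with ANOVA/LSD versus vehicle.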

Rattus norvegicus [21] = assay: Endosteal mineralizing surface Histomorphometrically after a dose of 30 ug/kg in tibial diaphysis; format: functional; procedure, shortened: as §5
Rattus norvegicus [22] = assay: Marrow area (mm) measured Histomorphometrically after a dose of 10 ug/kg in tibial diaphysis; format: functional; procedure, shortened: as §5
Rattus norvegicus [23] = assay: Marrow area (mm) measured Histomorphometrically after a dose of 3000 ug/kg in tibial diaphysis; format: functional; procedure, shortened: as §5
Rattus norvegicus [24] = assay: Periosteal mineral apposition rate ([…]) measured Histomorphometrically after a dose of 1000 ug/kg in tibial diaphysis; format: functional; procedure, shortened: as §5
Rattus norvegicus [25] = assay: Periosteal mineralizing surface (%) measured Histomorphometrically after a dose of 10 ug/kg in tibial diaphysis; format: functional
Procedure, shortened: (§6)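 Rats on natural chow (1.46% Ca) were bilaterally ovariectomized at 6 months and left untreated for 60 days. They then received once-daily subcutaneous doses for 60 days, with vehicle of acetate-buffered saline, methylcellulose and polysorbate. Xylenol orange (90 mg/kg) was given before treatment and calcein (10 mg/kg) 14 and 4 days before sacrifice. Tibiae were analysed by fluorescent histomorphometry, 6-8 rats/group, ANOVA/LSD vs vehicle.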

Rattus norvegicus [26] = assay: Mineral apposition rate ([…])bone Histomorphometrically after a dose of 30 ug/kg in proximal tibial metaphysis; format: functional; procedure, shortened: as §2
Rattus norvegicus [27] = assay: Mineral apposition rate ([…])bone measured Histomorphometrically after a dose of 300 ug/kg in proximal tibial metaphysis; format: functional; procedure, shortened: as §2
Rattus norvegicus [28] = assay: Trabecular no (mm)measured Histomorphometrically after a dose of 30 ug/kg in proximal tibial metaphysis; format: functional, Trabecula
Procedure, shortened: (§7)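 Six-month-old rats were ovariectomized, and 60 days later daily subcutaneous dosing began for 60 days, with vehicle of acetate-buffered saline, methylcellulose and polysorbate. Xylenol orange (90 mg/kg) labelled bone pre-treatment and calcein (10 mg/kg) 14 and 4 days pre-sacrifice. Histomorphometry covered the proximal tibial metaphysis 1-4 mm distal to the growth plate-metaphyseal junction. Groups were 6-8 rats, compared by ANOVA/LSD vs vehicle.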

Rattus norvegicus [29] = assay: Trabecular thickness […] measured Histomorphometrically after a dose of 1000 ug/kg in proximal tibial metaphysis; format: functional, Trabecula; procedure, shortened: as §7
Rattus norvegicus [30] = assay: Trabecular thickness […] measured Histomorphometrically after a dose of 300 ug/kg in proximal tibial metaphysis; format: functional, Trabecula; procedure, shortened: as §7
Rattus norvegicus [31] = assay: Tissue area (mm) measured Histomorphometrically after a dose of 30 ug/kg in tibial diaphysis; format: functional; procedure, shortened: as §6
Rattus norvegicus [32] = assay: Periosteal mineralizing surface (%) measured Histomorphometrically after a dose of 1000 ug/kg in tibial diaphysis; format: functional; procedure, shortened: as §6

Prostaglandin E2 receptor EP2 subtype, sequence (P43116 whole entry): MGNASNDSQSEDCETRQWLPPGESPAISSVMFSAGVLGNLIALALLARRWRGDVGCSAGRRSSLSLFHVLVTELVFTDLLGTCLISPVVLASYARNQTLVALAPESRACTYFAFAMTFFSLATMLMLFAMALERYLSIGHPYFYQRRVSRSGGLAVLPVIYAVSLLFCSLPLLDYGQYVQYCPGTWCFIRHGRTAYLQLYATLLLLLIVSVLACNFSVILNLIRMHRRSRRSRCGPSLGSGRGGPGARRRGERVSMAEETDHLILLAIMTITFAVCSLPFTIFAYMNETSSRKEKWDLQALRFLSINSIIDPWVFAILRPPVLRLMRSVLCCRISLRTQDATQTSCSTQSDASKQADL

CP(=O)(O)CCC/C=C\C[C@@H]1[C@@H](/C=C/[C@@H](O)COc2ccccc2)[C@H](O)C[C@@H]1O was tested, and the IC50 [1] was over 10 µM, the IC50 [2] was over 10 µM and the Activity (Rattus norvegicus [3]) was 27.11%. The Activity (Rattus norvegicus [4]) was 3.63%, the Activity (Rattus norvegicus [5]) was 30.59% and the Activity (Rattus norvegicus [6]) was 23.57%. It also gave an Activity (Rattus norvegicus [7]) of 23.66%, an Activity (Rattus norvegicus [8]) of 18.03% and an Activity (Rattus norvegicus [9]) of 20.13%. For the same compound, the Derived trabecular number (Rattus norvegicus [10]) was 4.59 mm-1, the Derived trabecular number (Rattus norvegicus [11]) was 4.26 mm-1 and the Derived trabecular number (Rattus norvegicus [12]) was 4.44 mm-1. For the same compound, the Directly measured thickness (Rattus norvegicus [13]) was 128 µm, the Directly measured thickness (Rattus norvegicus [14]) was 127 µm and the Endosteal eroded surface (Rattus norvegicus [15]) was 11.83%. It also gave an Endosteal eroded surface (Rattus norvegicus [16]) of 2.3%, an Endosteal eroded surface (Rattus norvegicus [17]) of 2.74% and an Endosteal eroded surface (Rattus norvegicus [18]) of 2.01%. It also gave an Endosteal eroded surface (Rattus norvegicus [19]) of 1.32%, an Endosteal mineralizing surface (Rattus norvegicus [20]) of 35.29% and an Endosteal mineralizing surface (Rattus norvegicus [21]) of 28.72%. The Marrow area (Rattus norvegicus [22]) was 0.93 mm², the Marrow area (Rattus norvegicus [23]) was 0.74 mm and the Periosteal mineral apposition rate (Rattus norvegicus [24]) was 0 µm/day. It also gave a Periosteal mineralizing surface (Rattus norvegicus [25]) of 25.86%, a Mineral apposition rate (Rattus norvegicus [26]) of 1.09 µm/day and a Mineral apposition rate (Rattus norvegicus [27]) of 0.98 µm/day. For the same compound, the Trabecular no. (Rattus norvegicus [28]) was 0.87 1/mm, the Trabecular thickness (Rattus norvegicus [29]) was 56.7 µm and the Trabecular thickness (Rattus norvegicus [30]) was 44 µm. The Tissue area (Rattus norvegicus [31]) was 5.19 mm and the Periosteal mineralizing surface (Rattus norvegicus [32]) was 10.35%.
